Screening results (PubChem BioAssay)
PG9 Ab binder: PG9 antibody binding by small molecule | TR-FRET gp120-PG9 antibody binding | inhibition, % at 6.7 µM | 360,000 tested, 0.43% active | AID 624416; in the data active = inhibition above about 8.5%
NR1D1 modulator: Rev-erb alpha (human) modulation; AID 1259318; 370,000 tested, 0.79% active; activity, % at 10 µM; Rev-erbα–FITC-DNA binding, fluorescence polarization, 90 min;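 active = activity above about 14%, limit read from the data; passing the limit was not always enough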
MC4R ag barr: agonists of human melanocortin 4 receptor (MC4R) beta-arrestin. P32245. U2OS MC4R beta-arrestin complementation, luminescence; percent of melanotan II response, DMSO zero. activation, % at 8.9 µM. 360,000 tested, 0.98% active. AID 540308;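 active = activation above a per-plate cutoff, the mean activation of sample wells on that plate plus 3 SD, cut at about 8% in these data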
Target sequence (P32245 whole entry, looked up): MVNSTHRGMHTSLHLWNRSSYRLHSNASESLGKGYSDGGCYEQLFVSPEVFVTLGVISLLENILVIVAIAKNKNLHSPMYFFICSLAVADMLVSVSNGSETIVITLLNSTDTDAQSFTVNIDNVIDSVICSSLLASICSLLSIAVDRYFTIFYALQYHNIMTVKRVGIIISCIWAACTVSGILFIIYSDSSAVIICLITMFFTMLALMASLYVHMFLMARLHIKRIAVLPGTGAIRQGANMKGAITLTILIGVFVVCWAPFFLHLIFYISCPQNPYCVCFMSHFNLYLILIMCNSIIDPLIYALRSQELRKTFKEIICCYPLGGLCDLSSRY
NTR1 ag: NTR1 (human) agonism | P30989 | NTR1-U2OS beta-arrestin-GFP spot imaging, agonist mode | activation, % at 20 µM | 330,000 tested, 0.17% active | AID 493036;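 active = activation at or above 40% of the spot to cytoplasm intensity ratio, with at least 20 cells analyzed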
Target sequence (P30989 whole entry, looked up): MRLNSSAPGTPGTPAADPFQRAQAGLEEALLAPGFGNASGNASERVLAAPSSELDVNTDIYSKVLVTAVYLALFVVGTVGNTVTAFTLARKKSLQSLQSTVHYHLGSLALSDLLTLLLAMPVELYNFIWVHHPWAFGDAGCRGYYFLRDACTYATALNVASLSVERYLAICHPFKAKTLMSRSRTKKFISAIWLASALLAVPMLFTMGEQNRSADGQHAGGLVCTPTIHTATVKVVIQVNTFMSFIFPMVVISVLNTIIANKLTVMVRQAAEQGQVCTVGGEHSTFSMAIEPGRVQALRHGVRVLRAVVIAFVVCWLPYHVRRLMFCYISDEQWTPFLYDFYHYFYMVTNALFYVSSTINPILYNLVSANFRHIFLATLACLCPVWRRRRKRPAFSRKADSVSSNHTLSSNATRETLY
MC4R antagonist: human MC4R antagonism in cAMP assay | P32245 | MC4R-expressing cells, MTII-stimulated cAMP, LANCE TR-FRET | AID 540295 | inhibition, % at 6.5 µM | 360,000 tested, 0.48% active;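 active = inhibition above its plate's cutoff, the mean of tested wells on that plate plus 3 SD, cut at about 29% in these data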
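material = U2OS cells stably expressing human melanocortin 4 receptor (MC4R) | also added = Melanotan II challenge | dosing = single nominal compound dose of 6.5 µM | detection = TR-FRET with Eu-cAMP and labeled anti-cAMP, 671 nm | replication = singlicate | timing = compound 30 min, challenge 1 h, detection 1 h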
MC4R barr ag: human MC4R beta-arrestin agonism confirmation; shares compounds with MC4R ag barr; U2OS MC4R beta-arrestin recruitment, luminescence; scaled DMSO 0%, Melanotan II 100%; activation, % at 8.9 µM; 2,400 tested, 31% active; AID 602192;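 active = mean activation across replicates above the hit cutoff set in the earlier primary screen, cut at about 8% in these data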
MOR-DOR barr ag: activates mu-delta opioid heterodimer, MC4R agonist counter-screen; AID 602194; shares compounds with MC4R ag barr; U2OS PathHunter beta-arrestin, beta-gal luminescence; percent of deltorphin B response, DMSO zero; activation, % at 9.2 µM; 2,400 tested, 5.8% active;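 active = mean activation across replicates exceeds the hit threshold derived in the earlier primary screen, cut at about 18% in these data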
Of the large screens only hits and unclear results are named; the others gave an inactive call (follow-up assays come after a bar, where shown). Compounds with a hit are over-represented: about 2.5% of the library has one in this group of screens.

COc1cc(NC(=O)c2oc3ccccc3c2C)ccc1NC(=O)c1ccco1	MC4R ag barr 9.7 | MC4R barr ag inactive | MOR-DOR barr ag inactive
COc1cccc(/C=C2/SC(=S)N(CCCC(=O)Nc3ccc(O)cc3)C2=O)c1	MC4R ag barr 9.9 | MC4R barr ag 20 | MOR-DOR barr ag inactive
COC(=O)c1ccccc1NC(=O)NCC1CCN(Cc2ccc(OC)cc2)CC1	none (no result: PG9 Ab binder, MC4R ag barr, NTR1 ag, MC4R antagonist)
COC(=O)[C@]12C[C@H](CC(=O)NCc3ccccc3)C(=O)N(Cc3cccc4ccccc34)C1=C[C@H](C(C)(C)C)O[C@@H]2C	none (no result: PG9 Ab binder, MC4R ag barr, NTR1 ag, MC4R antagonist)
Cc1nc(NCCc2ccc(S(N)(=O)=O)cc2)c2c(C)c(C)sc2n1	none
C/C(=N\Nc1nc2ccccc2[nH]1)c1ccc2c(c1)OCCO2	MC4R ag barr 9.8 | MC4R barr ag inactive | MOR-DOR barr ag inactive
CC(=O)Nc1ccc(NC(=O)c2cc(-c3ccc(C)c(C)c3O)n[nH]2)cc1	MC4R ag barr 9.7 | MC4R barr ag inactive | MOR-DOR barr ag inactive
COC(=O)C1=C(C)N(Cc2cccc(C(F)(F)F)c2)C(=NCC2CC2)NC1c1ccc(F)cc1 (stereo not drawn)	none (no result: MC4R ag barr, NTR1 ag, MC4R antagonist)
Cc1ccc(Cn2ccc(NC(=O)c3cc(-c4ccccc4)on3)n2)cc1	MC4R ag barr 11 | MC4R barr ag inactive | MOR-DOR barr ag inactive
CCOC(=O)C1(Cc2cccc(OC)c2)CCN(C/C=C/c2ccc(OC)cc2)CC1	none
CCOC(=O)c1c(C)[nH]c(C(=O)C(C)Sc2ccc(Cl)cc2)c1C (stereo not drawn)	none
CCCCCCCOC(=O)C[N+](C)(C)CCOC1CC2CCC1(C)C2(C)C (stereo not drawn)	MC4R ag barr 12 (no result: NTR1 ag) | MC4R barr ag 18 | MOR-DOR barr ag inactive
O=C(CCN1C(=O)/C(=C/c2cccs2)SC1=S)Nc1ccc(O)cc1	MC4R ag barr 11 | MC4R barr ag inactive | MOR-DOR barr ag inactive
COc1cccc(CN(Cc2ccccc2F)S(=O)(=O)c2ccc(S(=O)(=O)NCc3ccccc3)cc2)c1	MC4R ag barr 22 | MC4R barr ag inactive | MOR-DOR barr ag inactive
CCOC(=O)c1c(NC(=O)Cn2nc(C(F)(F)F)cc2C)sc(C)c1C	MC4R ag barr 15 | MC4R barr ag inactive | MOR-DOR barr ag inactive
COc1cccc(CNC(=O)[C@H]2CCCN2C(=O)[C@H]2CCCN2C(=O)N2CCCCC2)c1	none (no result: MC4R ag barr, NTR1 ag, MC4R antagonist)
C=CCN(C)CC#Cc1ccccc1C	none (no result: PG9 Ab binder, MC4R ag barr, NTR1 ag, MC4R antagonist)
OCCN1CCN(c2nc(NCc3ccco3)c3ccccc3n2)CC1	none
COc1cc(/C=N/Nc2ccccc2[N+](=O)[O-])cc(OC)c1O	MC4R ag barr 10.0 | MC4R barr ag inactive | MOR-DOR barr ag inactive
O=C(OCC(O)C(O)C(O)C(SCc1ccccc1)SCc1ccccc1)c1ccccc1 (stereo not drawn)	MC4R ag barr 17.2 (no result: NTR1 ag) | MC4R barr ag 14.1 | MOR-DOR barr ag inactive
Cc1nc2ccc(Cl)cc2c(-c2ccccc2)c1C(=O)N(C)C	none
COc1ccc(C2C(C(=O)c3ccco3)=C(O)C(=O)N2Cc2cccnc2)cc1OC (stereo not drawn)	none
CCCC[C@H]1C2CC(OC(=O)Nc3ccc(Cl)cc3)C(C2)[C@H]2CCCCN21 (stereo partly drawn)	none (no result: PG9 Ab binder, MC4R ag barr, NTR1 ag, MC4R antagonist)
O=C(Nc1nc(-c2ccc(F)cc2)cs1)c1ccc(N2C(=O)CCC2=O)cc1	none
O=C(COc1ccc(Cl)cc1Cl)NC(=O)c1ccccc1	MC4R ag barr 10 | MC4R barr ag inactive | MOR-DOR barr ag inactive
CCOC(=O)C1(Cc2cccc(OC)c2)CCN(C/C=C/c2ccccc2)CC1	MC4R ag barr 12 | MC4R barr ag 10 | MOR-DOR barr ag inactive
O=C(CCN1C(=O)/C(=C/c2cccs2)SC1=S)Nc1cccc(O)c1	none
N#Cc1cc2cc3c(cc2nc1N1CCCCC1)OCCO3	none
COc1ccc(/C=N\NS(=O)(=O)c2ccc(Br)cc2)cc1COc1ccccc1[N+](=O)[O-]	none
Cc1cccc(NC(=O)C2C3CCC4C(CCC32)C4(Cl)Cl)c1 (stereo not drawn)	MC4R ag barr 13 | MC4R barr ag inactive | MOR-DOR barr ag inactive
Cc1nc2c(sc(=S)n2Cc2ccco2)c(=O)n1CC(=O)Nc1ccc(F)cc1	MC4R ag barr 15 | MC4R barr ag inactive | MOR-DOR barr ag inactive
C[C@H]1COc2cc(N3CCOCC3)ccc2S(=O)(=O)N1	none (no result: MC4R ag barr, NTR1 ag, MC4R antagonist)
O=c1[nH]c(CSc2nc(-c3ccc(F)cc3)cs2)nc2ccccc12	MC4R ag barr 9.6 | MC4R barr ag inactive | MOR-DOR barr ag inactive
CC(c1ccccc1)c1nnc(NC(=O)c2ccc3c(c2)OCO3)s1 (stereo not drawn)	MC4R ag barr 15.1 | MC4R barr ag inactive | MOR-DOR barr ag inactive
CCN1CCN(c2cc(-c3ccccc3)nc3cc(-c4cccc(F)c4)nn23)CC1	MC4R ag barr 12 | MC4R barr ag inactive | MOR-DOR barr ag inactive
COc1cc(C(=O)OCC(=O)NCc2ccc(F)cc2)cc(NC(=O)c2cccs2)c1OC	MC4R ag barr 9.7 | MC4R barr ag inactive | MOR-DOR barr ag inactive
COc1ccc2c(c1)CCCC2NS(=O)(=O)OCC(Cl)(Cl)Cl (stereo not drawn)	MC4R ag barr 10 | MC4R barr ag inactive | MOR-DOR barr ag inactive
O=C(Nc1nc(-c2ccc([N+](=O)[O-])cc2)cs1)c1c(F)cccc1F	MC4R ag barr 24 | MC4R barr ag inactive | MOR-DOR barr ag inactive
C=CCn1c(-c2ccccc2)cc(SC)c(C#N)c1=O	MC4R ag barr 12 | MC4R barr ag inactive | MOR-DOR barr ag inactive
COc1cc([C@@H]2c3cc4c(cc3C(O[C@@H]3O[C@@H]5CO[C@@H](c6cccs6)OC5[C@H](O)[C@H]3O)C3COC(=O)[C@@H]32)OCO4)cc(OC)c1O (stereo partly drawn)	none (no result: PG9 Ab binder, MC4R ag barr, NTR1 ag, MC4R antagonist)
O=S(=O)(c1ccccc1F)n1c(CN2CCOCC2)nc2ccccc21	none (no result: PG9 Ab binder, MC4R ag barr, NTR1 ag, MC4R antagonist)
OCCN1CCN(c2nc(-c3ccccc3)nc3c2oc2ccccc23)CC1	MC4R ag barr 23 | MC4R barr ag 15 | MOR-DOR barr ag inactive
O=C(OCC(O)C(O)C(O)COC(=O)c1ccccc1)c1ccccc1 (stereo not drawn)	none (no result: NTR1 ag)
S=C(NCCCCN(Cc1ccc(Cl)cc1)c1ccc(Br)cn1)NCCCc1cnc[nH]1	MC4R ag barr 10 (no result: NTR1 ag) | MC4R barr ag 11 | MOR-DOR barr ag inactive
Cc1ccc(C2(CCNC(C)c3cccs3)CCOC(C(C)C)C2)cc1 (stereo not drawn)	none (no result: NTR1 ag)
COc1ccc(C(=O)/C=C(\Nc2ccc(F)cc2)c2ccc(OC)cc2OC)c(OC)c1	none (no result: PG9 Ab binder, MC4R ag barr, NTR1 ag, MC4R antagonist)
COc1ccc(C2NCCc3c2[nH]c2ccccc32)cc1CN1CCc2cc(OC)c(OC)cc2C1C (stereo not drawn)	none (no result: PG9 Ab binder, NR1D1 modulator, NTR1 ag)
c1ccc(-c2cc(-c3nnc4n3N=C(c3ccc5ccccc5c3)CS4)[nH]n2)cc1	MC4R ag barr 32 | MC4R barr ag 14 | MOR-DOR barr ag inactive
Cc1cc2oc3ccc(NCCCn4ccnc4)cc3c(=O)c2cc1C	MC4R ag barr 11 | MC4R barr ag inactive | MOR-DOR barr ag inactive
Cc1cc(NC(=O)c2cccs2)n(-c2nc3ccccc3[nH]2)n1	MC4R ag barr 12 | MC4R barr ag inactive | MOR-DOR barr ag inactive
CCOC(=O)c1ccc(S(=O)(=O)NC2CCC(C)CC2)cc1 (stereo not drawn)	MC4R ag barr 11 | MC4R barr ag inactive | MOR-DOR barr ag inactive
CC(=O)OCC(=O)[C@@]1(O)[C@H](OC(C)=O)CC2C3CCC4=CC(=O)C=C[C@]4(C)[C@@]3(F)[C@@H](O)C[C@@]21C (stereo partly drawn)	none (no result: PG9 Ab binder, MC4R ag barr, NTR1 ag, MC4R antagonist)
